Activity calls are given as the source filed them.
Key:
[1] = test system: Trypanosoma brucei rhodesiense; assay: Antiparasitic activity against Trypanosoma brucei rhodesiense STIB 900 clone after 72 hrs by Alamar blue assay; assay type: functional, organism-based; details: STIB 900, 72 h
[2] = Metabolic stability in rat liver microsomes assessed as intrinsic clearance up to 45 mins by LC/MS/MS analysis; assay type: ADME, Microsome
[3] = Metabolic stability in human liver microsomes assessed as intrinsic clearance up to 45 mins by LC/MS/MS analysis; assay type: ADME, Microsome
[4] = Metabolic stability in rat hepatocytes assessed as intrinsic clearance up to 45 mins by LC/MS/MS analysis; assay type: ADME, cell-based, Liver, Hepatocyte
[5] = Metabolic stability in human hepatocytes assessed as intrinsic clearance up to 45 mins by LC/MS/MS analysis; assay type: ADME, cell-based, Liver, Hepatocyte
CYP3A4 = CYP3A4 (Homo sapiens, UniProt P08684); assay: Inhibition of human cytochrome P450 3A4; details: human
Chain of CYP3A4 (P08684 whole entry): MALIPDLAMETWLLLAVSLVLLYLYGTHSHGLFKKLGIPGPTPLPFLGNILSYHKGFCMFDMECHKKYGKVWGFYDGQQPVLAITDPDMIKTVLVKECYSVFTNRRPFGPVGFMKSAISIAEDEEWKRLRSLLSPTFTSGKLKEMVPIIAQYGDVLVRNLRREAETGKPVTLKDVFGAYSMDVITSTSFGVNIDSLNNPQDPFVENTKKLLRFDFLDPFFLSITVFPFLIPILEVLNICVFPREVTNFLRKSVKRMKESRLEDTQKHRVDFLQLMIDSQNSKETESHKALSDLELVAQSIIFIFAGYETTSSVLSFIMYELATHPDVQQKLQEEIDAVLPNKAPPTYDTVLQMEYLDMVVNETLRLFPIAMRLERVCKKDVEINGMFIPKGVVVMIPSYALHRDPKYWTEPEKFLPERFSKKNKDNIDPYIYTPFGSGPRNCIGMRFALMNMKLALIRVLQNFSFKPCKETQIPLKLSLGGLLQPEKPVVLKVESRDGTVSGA

CYP2D6 = CYP2D6 (Homo sapiens, UniProt P10635); assay: Inhibition of human cytochrome P450 2D6; details: human
Chain of CYP2D6 (P10635 whole entry): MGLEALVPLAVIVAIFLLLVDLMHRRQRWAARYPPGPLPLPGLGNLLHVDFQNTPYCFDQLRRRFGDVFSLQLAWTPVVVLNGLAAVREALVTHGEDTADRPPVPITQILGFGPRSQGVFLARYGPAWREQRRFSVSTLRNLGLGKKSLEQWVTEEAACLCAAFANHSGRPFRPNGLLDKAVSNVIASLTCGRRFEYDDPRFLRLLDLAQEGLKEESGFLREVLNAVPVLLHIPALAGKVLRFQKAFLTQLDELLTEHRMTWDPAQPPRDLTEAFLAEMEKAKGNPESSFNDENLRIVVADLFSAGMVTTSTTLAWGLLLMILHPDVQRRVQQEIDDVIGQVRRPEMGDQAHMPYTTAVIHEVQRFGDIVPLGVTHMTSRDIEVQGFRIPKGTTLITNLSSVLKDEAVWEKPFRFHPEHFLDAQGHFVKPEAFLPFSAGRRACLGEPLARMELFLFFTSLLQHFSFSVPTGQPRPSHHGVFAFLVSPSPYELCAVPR

CYP2C9 = CYP2C9 (Homo sapiens, UniProt P11712); assay: Inhibition of human cytochrome P450 2C9; details: human
Chain of CYP2C9 (P11712 whole entry): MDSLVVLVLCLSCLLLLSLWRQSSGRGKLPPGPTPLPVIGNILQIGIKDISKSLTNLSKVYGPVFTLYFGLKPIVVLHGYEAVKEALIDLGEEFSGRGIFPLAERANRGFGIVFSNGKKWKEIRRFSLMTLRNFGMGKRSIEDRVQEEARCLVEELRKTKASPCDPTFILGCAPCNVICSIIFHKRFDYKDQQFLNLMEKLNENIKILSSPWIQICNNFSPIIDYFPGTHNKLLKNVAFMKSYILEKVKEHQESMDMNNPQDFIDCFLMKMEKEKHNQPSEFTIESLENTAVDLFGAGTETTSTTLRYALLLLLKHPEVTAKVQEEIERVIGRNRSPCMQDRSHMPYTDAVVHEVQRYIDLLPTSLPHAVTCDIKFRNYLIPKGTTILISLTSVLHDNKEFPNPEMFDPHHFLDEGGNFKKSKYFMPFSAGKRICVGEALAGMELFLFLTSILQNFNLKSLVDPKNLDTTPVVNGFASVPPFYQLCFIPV

CYP2C19 = CYP2C19 (Homo sapiens, UniProt P33261); assay: Inhibition of human cytochrome P450 2C19; details: human
Chain of CYP2C19 (P33261 whole entry): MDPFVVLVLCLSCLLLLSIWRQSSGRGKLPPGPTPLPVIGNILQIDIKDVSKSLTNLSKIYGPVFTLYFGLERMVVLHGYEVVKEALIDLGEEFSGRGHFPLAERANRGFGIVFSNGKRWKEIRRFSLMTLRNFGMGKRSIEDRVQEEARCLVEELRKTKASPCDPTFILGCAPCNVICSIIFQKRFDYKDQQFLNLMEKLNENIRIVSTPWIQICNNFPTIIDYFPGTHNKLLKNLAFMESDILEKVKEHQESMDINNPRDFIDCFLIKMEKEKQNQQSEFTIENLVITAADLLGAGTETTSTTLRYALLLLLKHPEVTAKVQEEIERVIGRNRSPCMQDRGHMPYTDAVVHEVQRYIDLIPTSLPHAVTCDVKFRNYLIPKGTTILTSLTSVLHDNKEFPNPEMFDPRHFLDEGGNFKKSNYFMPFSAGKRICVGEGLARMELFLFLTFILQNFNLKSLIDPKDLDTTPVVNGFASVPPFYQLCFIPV

CYP1A2 = biological target: T1, CYP1A2 (Homo sapiens, UniProt P05177); assay: Inhibition of human cytochrome P450 1A2; details: human
T1 sequence (P05177 whole entry): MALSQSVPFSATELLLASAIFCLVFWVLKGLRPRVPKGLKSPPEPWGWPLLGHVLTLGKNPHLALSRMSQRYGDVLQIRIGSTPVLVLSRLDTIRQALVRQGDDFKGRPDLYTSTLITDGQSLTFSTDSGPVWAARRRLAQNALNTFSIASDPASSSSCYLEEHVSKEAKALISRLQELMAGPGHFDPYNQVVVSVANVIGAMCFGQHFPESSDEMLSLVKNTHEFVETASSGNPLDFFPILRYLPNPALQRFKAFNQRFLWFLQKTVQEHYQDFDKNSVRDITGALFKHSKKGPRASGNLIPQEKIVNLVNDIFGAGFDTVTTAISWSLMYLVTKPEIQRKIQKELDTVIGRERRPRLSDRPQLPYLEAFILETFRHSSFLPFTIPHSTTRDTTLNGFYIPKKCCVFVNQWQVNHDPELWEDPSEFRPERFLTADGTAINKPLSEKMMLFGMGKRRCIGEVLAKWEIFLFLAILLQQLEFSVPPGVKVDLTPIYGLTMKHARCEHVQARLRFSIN

[6] = Protein binding in human plasma at pH 7.4 after 4 hrs; assay type: ADME, cell-free; details: read-out: PPB (converted)
[7] = Protein binding in mouse plasma at pH 7.4 after 4 hrs; assay type: ADME, cell-free; details: read-out: PPB (converted)
[8] = Kinetic solubility in phosphate-buffered saline at pH 7.4 after 16 to 24 hrs by UV spectrophotometry
[9] = AUC in mouse blood at 50 mg/kg, ip administered as single dose; assay type: ADME, organism-based; parameters: dose 50 mg/kg, route intraperitoneal
[10] = AUC in mouse brain at 50 mg/kg, ip administered as single dose; assay type: ADME, organism-based; parameters: dose 50 mg/kg, route intraperitoneal
[11] = Half life in mouse at 50 mg/kg, ip administered as single dose; assay type: ADME, organism-based; parameters: dose 50 mg/kg, route intraperitoneal; details: in vivo
[12] = Cmax in mouse blood at 50 mg/kg, ip administered as single dose; assay type: ADME, organism-based; parameters: dose 50 mg/kg, route intraperitoneal
[13] = Cmax in mouse brain at 50 mg/kg, ip administered as single dose; assay type: ADME, organism-based; parameters: dose 50 mg/kg, route intraperitoneal
in vivo = details: mouse, brain, ip, 50 mg/kg
[14] = test system: Trypanosoma brucei brucei; assay: Antiparasitic activity against Trypanosoma brucei brucei LAB 110 EATRO infected in mouse assessed as mean survival days at 2 mg/kg, ip qd for 4 days administered on 1st day of infection and measured through day 40 post infection; assay type: functional; details: route intraperitoneal
In short: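 Mice in groups of five, infected i.p. on day 0 with 2.5 × 10^5 T. b. brucei LAB 110 EATRO parasites; i.p. dosing began day 1. Parasitemia checked twice weekly by microscopy of at least 20 fields of wet blood smears through day 40, with animals considered cured only when clear through day 40.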

[15] = test system: Trypanosoma brucei brucei; assay: Antiparasitic activity against Trypanosoma brucei brucei LAB 110 EATRO infected in mouse assessed as parasitemia cure incidence at 2 mg/kg, ip qd for 4 days administered on 1st day of infection and measured through day 40 post infection; assay type: functional, organism-based; parameters: dose 2 mg/kg

Compound | IC50 [1] [µM] | CLint scaled [2] [mL/min/kg] | CLint scaled [3] [mL/min/kg] | CLint scaled [4] [mL/min/kg] | CLint scaled [5] [mL/min/kg] | IC50 (CYP3A4) [µM] | IC50 (CYP2D6) [µM] | IC50 (CYP2C9) [µM] | IC50 (CYP2C19) [µM] | IC50 (CYP1A2) [µM] | fraction unbound at 4 h [6] | fraction unbound at 4 h [7] | solubility kinetic [8] [µg/mL] | other results
CN(C/C=C\CN)C[C@H]1O[C@@H](n2cnc3c(N)ncnc32)[C@@H](F)[C@@H]1O | 0.319 | < 11 | < 4.2 | < 11 | < 4.2 | > 5 | > 5 | > 5 | > 5 | > 5 | 0.678 | 0.628 | > 47 | 
CN(C/C=C\CN)C[C@H]1O[C@@H](n2cnc3c(N)nc(Cl)nc32)[C@H](O)[C@@H]1O | 0.259 | < 11 | < 4.2 | < 11 | < 4.2 | > 5 | > 5 | > 5 | > 5 | > 5 | 0.61 | 0.578 | > 51 | AUC [9]: 22100 ng·h/mL; AUC [10]: 400 ng·h/mL; half-life [11]: 1.66 h; Cmax [12]: 39000 ng/mL; Cmax [13]: 110 ng/mL; Kp (in vivo): 1.79
N=C(N)c1ccc(OCCCCCOc2ccc(C(=N)N)cc2)cc1 [PENTAMIDINE] |  |  |  |  |  |  |  |  |  |  |  |  |  | Survival [14]: >40 days; Activity [15]: Active

— ChEMBL document CHEMBL1649443, “Novel S-adenosylmethionine decarboxylase inhibitors for the treatment of human African trypanosomiasis” (Antimicrob Agents Chemother, 2009)
